B1: tRNA (parent)
chain: GUUCCGUUGGCGUAAUGGUAACGCGUCUCCCUCCUAAGGAGAAGACUGCGGGUUCGAGUCCCGUACGGAACG

This sample holds only a part of the variants without activity.

In this data set the parent is B1. In words: yeast fitness relative to wild type (ratio to wild type); higher = fitter; tRNA-Arg(CCU), competitive growth, 37 C, YPD. In short, it runs like this: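 The tRNA-Arg(CCU) gene variants were made by chemical synthesis with a 3% per-site mutation rate at 69 sites and inserted at the native genomic locus of Saccharomyces cerevisiae. After pooling, the strains were competed in YPD at 37°C for 24 hours in six parallel replicates. Gene amplicons from the start population and each end population were read by 100-nucleotide paired-end sequencing, and Darwinian fitness relative to wild type was taken from genotype frequency changes. Genotypes needed ≥ 100 starting reads, and estimates < 0.5 were set to 0.5.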
For GGUCCGUUGGCGUAAUGGUAACGAGUCUCCCUCCUAAGGAGAAGGCUGCGGGUUCGAGUCGUGUACGGAACG [U2G C24A A45G C61G C62U], the yeast fitness was at most 0.5.

As to GUUCCGUUGGCGUAAUGGUAACGCGUCUCCCUCCCAAGGAGAAAAGUGCCGGAUCGAGUCCCGUAAGGAACG [U35C G44A C46G G50C U53A C66A], the yeast fitness was at most 0.5.

For the variant GUUCCGUUGGGGUAAUGGUAACGCGUCUCCCUCCUAGAGAGAAGUCUGCGGGUUCGAGUCCCGUACGGAGCG [C11G A37G G38A A45U A70G], the yeast fitness is at most 0.5.

As to GUUCCGUUGGCGUAAUGGUAAAGCGUCUCCCUCCUAAGGAGAAGACUGCCGGUUCGAGUCCCGUACGGAACG [C22A G50C], the yeast fitness stood at 0.627.

In the case of GUUCAGUUGGCGUAAUGGUAACGCGUCUCCCUCCUAAGGAGAAGAGUGCGGGUUCGAGUCCCGUACGGAACG [C5A C46G], the yeast fitness was 0.719.

In the case of GUUCCGUUGGGGUAACGGUAUCGCGUCUCCCUCCUAAGGAGAAGACUGCGGGUUCGAGUCCCGUACGGAACG [C11G U16C A21U], the yeast fitness was at most 0.5.

For the variant GUUCCGUUAGCGUAAUGGCAACGCGUCUCCCUCCUAAGGAGAAGACUGCGGGUUCGAGUCCCGUAUGGAACG [G9A U19C C66U], the yeast fitness was 0.742.

For the variant GUUCCGUUGGCGUAAUGGUAACGCGUCUCCCUGCUAAGGAGAAGACUGCGGGUUCGAGUCCCGUACGGAGCG [C33G A70G], the yeast fitness is 0.633.

Regarding GUUCGGUUGGCGUCAUGGUAACGCGUCUCCCUCCUAACAAGACGACUGCGGGUUCGAGUGCCGUCCGGAACG [C5G A14C G38C G39A A43C C60G A65C], the yeast fitness is at most 0.5.

In the case of GUUCCGUUGGCGUAAUGGUAAGGCGUCUCCCUCCUAAGGAGAAGACUGGGGGUUCGAGUCCCGGGCGGAUCG [C22G C49G U64G A65G A70U], the yeast fitness is at most 0.5.

As for GUUCCGUUGGCGAAAUGGUAACGCGUCUCUCUCCUAAGGAGAAGACUGCGGGUUCGAGUCCCGUACGGAACG [U13A C30U], the yeast fitness is 0.802.

For the variant GUUCCGUAGGCGUAAUGGUAACGCGUCUUCCUCUUAAGGAGAAGACUGAGGGUUCGAGUCCCGUACAGAACG [U8A C29U C34U C49A G67A], the yeast fitness is at most 0.5.

Turning to GUUCCGUUGGCGUAAUGGUAACGCGUCGACCUCCUAAGGACAUGACUGCGGGUUCGAGUCCCGUAGGGAACG [U28G C29A G41C A43U C66G], the yeast fitness is 0.595.

Consider GUACCGUUGGCGUAAUGGUAACGCGUCUCCCUCCUAAGGAGAUGACUGCGGGUUCGAGUCCCGUACGGAACG [U3A A43U], for which the yeast fitness is 0.929.

As to GUUCCGUUGGUGUAAUGGUAACGCGUCUCCCUCCUAAGGAGAAGACUGCGGGUUCAAGUCCCGUACUGAACG [C11U G56A G67U], the yeast fitness turned out to be 0.526.

With GUUGCGUUGGCGUAAGGGUAACGCGUCUCUCUCAUAAGGAGAAGACUGCGGGGUCGAGUCCCGUACGGACCG [C4G U16G C30U C34A U53G A70C], the yeast fitness was at most 0.5.

Regarding GUUCCGUUGGCGUAAUGGUAACGCGUCUCCCUCCUAAGGAGAGGACUGCGGGUUCGAGUCACGUACAGAACG [A43G C61A G67A], the yeast fitness is at most 0.5.

GUUCCGUUGGCGUAAUGGUAACGCGUCUCCCUCCUAAGGAGAAGUUUGCGGGUUCGAGUCCCGUACGGAACG [A45U C46U]: the yeast fitness amounted to 1.09.

Take GUUCCGUUGGCGUAAUGGUAACGCGUAUCCCUCUUAAGGAGCAGACUGCGGGGUCGAGUCCCGUAUGGAACG [C27A C34U A42C U53G C66U]: the yeast fitness turned out to be 0.536.

Take GUUCCGUUGGCGUAAUGGUAACGCGUCUCACUCCUAAGGAGAAGACUGCGGGUUCGAGUCCCCUACGGAACG [C30A G63C]: the yeast fitness stood at 0.774.

For GUUCUGUUGGCGUAAUGGUAACGCGUCUCCCUCCUAAGAAGAAGCCUGCGGGUUCGAGUCCCGUACGGAACG [C5U G39A A45C], the yeast fitness was found to be 0.76.

On to GUUCCGUUGGCGCAAUGGUAACGCGUGUCCCUCCUAAGGAGAAGACUGCGGGUUCGAGUCCCGUACGGAACG [U13C C27G], for which the yeast fitness worked out at 0.544.

For GUUCCGUUGCCGUAAUGGUAAAGGGCCUCCCUCCUAAGGAGAAGACUGCGGGAUCGAGUCCCGUACGGAACG [G10C C22A C24G U26C U53A], the yeast fitness was at most 0.5.

In the case of GUUCCGUUGGCGUAAUGGUAACGCGUCUCCCUCCAAAGGAGAAGACUGCGGGUCCGAGUCGCGUACGGAACG [U35A U54C C61G], the yeast fitness came to 0.645.

For the variant GUUCCGUUGGCGUAAUGGUAACGCGUCUCCCUCCUAAGGAGAAGACGGCGGAUUCGAGUCCCGUACGGAACG [U47G G52A], the yeast fitness is at most 0.5.

With GUUACGGUGGCGUAAUGGUAACGCGUUUCCCUCCUAAGGAGAAGCCUGCGGGUUCGAGUCCCGUACGGAACG [C4A U7G C27U A45C], the yeast fitness is at most 0.5.

Regarding GUUCCGUUGGCGUAAUGGAAACGCGUCUCCCUCCUAAGGAGUAGAGUGCGGGUUCGAGUCCCGUACGGAACG [U19A A42U C46G], the yeast fitness was 0.988.

In the case of GCUCCGUUGGCGUAAUGGUAACGCGUCUCCCUCCUAAGGAGAAGACUGCGGGUUCGAGUCCCGUGCGACACG [U2C A65G G68A A69C], the yeast fitness was 0.563.

On to GUUCCGUCGGCGUAAUGGUAACGCGUCUCCCUCCUAAGGAGAAGGCUGCGGGUUCGAGUCCCGUACGGAACG [U8C A45G], for which the yeast fitness was found to be 0.906.

With GUUCCGUUGGCGUAAUGGUAACGCGCCUCCCUCCUAAGGGGAAGACUGUGGGUUCGAGUCCCGUACGGAACG [U26C A40G C49U], the yeast fitness was 0.502.

With GUUCCGUUGGCGUAAUGGUAAGGCGUCUCCCUCCUAAGGAGAAGUCUGCGGGUUCGAGUCCCGUCCGGAACG [C22G A45U A65C], the yeast fitness stood at 0.534.

Regarding GUUCAGUUGGCGUAAUGGUAACGCGUCUCCCUCCUAAGGAGAAGACUGCGGGUUCGGGUCUCGUACGGAACG [C5A A57G C61U], the yeast fitness was at most 0.5.

GUUCGGUUGGCGAAAUGGUAAGGCGUCUGCCUCCUAAGGUGAAGACUGCGGGUCCGAGUCCCGUACGGAACG [C5G U13A C22G C29G A40U U54C]: the yeast fitness is at most 0.5.

As to GUUCCGUAAGCGUAAUGGUAACGCGUCUCCCUCCUAAGGAGAAGACUGCGGGUUCGAGUGCCGUACGGAACG [U8A G9A C60G], the yeast fitness was at most 0.5.

For GUUCCGUUGGCGUAGUGGUAACGCGUCUCCCUCCUAAGGAGAAGACUGCGGGUUCGAGUCCCGUACCGAACG [A15G G67C], the yeast fitness is 0.706.

Turning to GUUCCGUUGGCGUAAUGGCAACGCGUCUCCCUCCUAAGGAGAAGGCUGCGGGUUCGAGUCCUGUACGGAACG [U19C A45G C62U], the yeast fitness amounted to 0.953.

Consider GUUCCGUUGGCGUAAUGGUAACGCGUCUACCUCCUAAGGAGAAGACUGAGGGUUCGAGUCCAGUAUGGAACG [C29A C49A C62A C66U], for which the yeast fitness was at most 0.5.
